ChEMBL document CHEMBL1154425, “Histatin-derived monomeric and dimeric synthetic peptides show strong bactericidal activity towards multidrug-resistant Staphylococcus aureus in vivo” (Antimicrob Agents Chemother, 2007)
Positions of bridges follow the written chain, without caps; N, C: chain ends. Residues, ends and D or L forms follow the SMILES beside them. Chains are numbered I, II in the order given.

Experiments:
Kidney = experiment: Biodistribution in Swiss mouse kidney at 2 to 5 MBq, iv administered as [99m]technetium-radiolabeled peptide by scintigraphic imaging; format: ADME, organism-based; settings: in vivo
Outline: (§1)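 Mice carry a thigh-muscle infection from 0.1 ml saline containing 0.5 to 2.0 × 10^7 CFU S. aureus. Peptides labelled with 99mTc (2 to 5 MBq) are injected intravenously and tracked by scintigraphic imaging. Radioactivity in bladder, kidneys, spleen, liver and infected muscle is given as % of injected dose, mean ± SD.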

[1] = Biodistribution in Swiss mouse urinary bladder at 2 to 5 MBq, iv administered as [99m]technetium-radiolabeled peptide by scintigraphic imaging; format: ADME, organism-based; settings: in vivo; outline: as §1
Staphylococcus aureus [2] = experiment: Bactericidal activity against multidrug-resistant Staphylococcus aureus 2141 isolate infected iv dosed Swiss mouse assessed per gram of infected soft tissue after 24 hrs; format: functional
Outline: (§2)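 Mice infected with 0.1 ml saline containing 0.5 to 2.0 × 10^7 CFU. After 18 h, various peptide amounts given intravenously. Mice kept another 24 h, then sacrificed and viable bacteria counted. LC50 = μmol/g infected tissue cutting viable counts by 50% versus untreated mice. Means from at least three animals per peptide concentration.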

Staphylococcus aureus [3] = experiment: Bactericidal activity against multidrug-resistant Staphylococcus aureus 2141 isolate after 2 hrs; format: functional
Outline: (§3)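 1 × 10^6/ml bacteria in phosphate buffer with 1% (wt/vol) tryptic soybean broth exposed to various peptide amounts, 2 h at 37°C. Viable counts on DST plates. LC50 = concentration (μM) cutting viable bacteria by 50% versus no-peptide incubations. Means from at least three independent experiments.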

Spleen = experiment: Biodistribution in Swiss mouse spleen at 2 to 5 MBq, iv administered as [99m]technetium-radiolabeled peptide by scintigraphic imaging; format: ADME, organism-based; settings: in vivo; outline: as §1
Liver = experiment: Biodistribution in Swiss mouse liver at 2 to 5 MBq, iv administered as [99m]technetium-radiolabeled peptide by scintigraphic imaging; format: ADME, organism-based; settings: in vivo; outline: as §1
Staphylococcus aureus [4] = experiment: Bactericidal activity against Staphylococcus aureus ATCC 25923 infected iv dosed Swiss mouse assessed per gram of infected soft tissue after 24 hrs; format: functional; outline: as §2
Staphylococcus aureus [5] = experiment: Bactericidal activity against Staphylococcus aureus ATCC 25923 after 2 hrs; format: functional; settings: ATCC 25923, 2 h; outline: as §3
[6] = Biodistribution in Staphylococcus aureus infected Swiss mouse thigh muscle at 2 to 5 MBq, iv administered as [99m]technetium-radiolabeled peptide by scintigraphic imaging; format: ADME, organism-based, Muscle tissue; settings: in vivo; outline: as §1
[7] = Ratio of drug level in infected thigh muscle to contralateral noninfected thigh muscle in multidrug-resistant Staphylococcus aureus 2141 infected Swiss mouse administered as [99m]technetium-radiolabeled peptide; format: ADME, tissue-based; settings: in vivo
Outline: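 99mTc-labelled peptides (2 to 5 MBq) injected intravenously into infected mice. Scintigraphic imaging at intervals. Ratio = accumulation in infected thigh muscle (target) over contralateral noninfected thigh muscle (nontarget).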

[8] = Ratio of drug level in infected thigh muscle to contralateral noninfected thigh muscle in Staphylococcus aureus […] infected Swiss mouse administered as [99m]technetium-radiolabeled peptide; format: ADME, tissue-based; settings: in vivo
Outline: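 Thighs are infected with 0.5 to 2.0 × 10^7 CFU S. aureus in 0.1 ml saline, and 99mTc-labelled peptide is given intravenously. Scintigraphic imaging compares radioactivity in the infected thigh muscle (target) with the contralateral noninfected thigh muscle (nontarget). The T/NT ratio is determined at several intervals after injection.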

Mus musculus = experiment: Metabolic stability in Swiss mouse at 2 to 5 MBq, iv administered as [99m]technetium-radiolabeled peptide by scintigraphic imaging; format: ADME, organism-based; settings: in vivo
Outline: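 After intravenous injection of 99mTc-labelled peptide (2 to 5 MBq) into thigh-infected mice, scintigraphic imaging follows clearance from the circulation. The value is the biological half-life in minutes, mean ± SD.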

Q: Which results are given for `N=C(N)NCCC[C@H](NC(=O)[C@H](Cc1cnc[nH]1)NC(=O)[C@H](CO)NC(=O)[C@H](Cc1cnc[nH]1)NC(=O)[C@H](Cc1cnc[nH]1)NC(=O)[C@H](CCCCN)NC(=O)[C@H](CCC(=O)O)NC(=O)[C@H](Cc1cnc[nH]1)NC(=O)[C@H](Cc1ccccc1)NC(=O)[C@H](CCCCN)NC(=O)[C@H](CCCNC(=N)N)NC(=O)[C@@H](N)CCCCN)C(=O)NCC(=O)N[C@@H](Cc1ccc(O)cc1)C(=O)O` (H-KRKFHEKHHSHRGY-OH)?
A: Drug uptake (Kidney): 21 %ID; Drug uptake [1]: 30.7 %ID; LC50 (Staphylococcus aureus [2]): 1 µmol/g; LC50 (Staphylococcus aureus [3]): 112 µM; Drug uptake (Spleen): 2.1 %ID; Drug uptake (Liver): 9.4 %ID; LC50 (Staphylococcus aureus [4]): 2 µmol/g; LC50 (Staphylococcus aureus [5]): 35 µM; Drug uptake [6]: 0.4 %ID; Ratio [7]: 1.8; Ratio [8]: 3.5; t1/2 (Mus musculus): 17.7 min

Q: What does the source list for `N=C(N)NCCC[C@H](NC(=O)[C@H](Cc1cnc[nH]1)NC(=O)[C@H](CO)NC(=O)[C@H](Cc1cnc[nH]1)NC(=O)[C@H](Cc1cnc[nH]1)NC(=O)[C@H](CCCCN)NC(=O)[C@H](CCC(=O)O)NC(=O)[C@H](Cc1cnc[nH]1)NC(=O)[C@H](Cc1ccccc1)NC(=O)[C@H](CCCCN)NC(=O)[C@H](CCCNC(=N)N)NC(=O)[C@@H](N)CCCCN)C(=O)NCC(=O)N[C@@H](Cc1ccc(O)cc1)C(=O)NCCCC[C@H](NC(=O)[C@H](Cc1ccc(O)cc1)NC(=O)CNC(=O)[C@H](CCCNC(=N)N)NC(=O)[C@H](Cc1cnc[nH]1)NC(=O)[C@H](CO)NC(=O)[C@H](Cc1cnc[nH]1)NC(=O)[C@H](Cc1cnc[nH]1)NC(=O)[C@H](CCCCN)NC(=O)[C@H](CCC(=O)O)NC(=O)[C@H](Cc1cnc[nH]1)NC(=O)[C@H](Cc1ccccc1)NC(=O)[C@H](CCCCN)NC(=O)[C@H](CCCNC(=N)N)NC(=O)[C@@H](N)CCCCN)C(N)=O` (I: H-KRKFHEKHHSHRGYK-NH2 / II: H-KRKFHEKHHSHRGY; amide I:15-II:C)?
A: Drug uptake (Kidney): 10.5 %ID; Drug uptake [1]: 26.8 %ID; LC50 (Staphylococcus aureus [2]): 2 µmol/g; LC50 (Staphylococcus aureus [3]): 8.2 µM; Drug uptake (Spleen): 3.2 %ID; Drug uptake (Liver): 9 %ID; LC50 (Staphylococcus aureus [4]): 1.5 µmol/g; LC50 (Staphylococcus aureus [5]): 8.4 µM; Drug uptake [6]: 0.5 %ID; Ratio [7]: 1.8; Ratio [8]: 4.4; t1/2 (Mus musculus): 8.6 min
